Activity calls are given as the source filed them. The calls are words filed in the database; no cut-off is given here.
Key:
[1] = Partition coefficient (logP); assay type: physicochemical; conditions: octanol/water
Procedure, shortened: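 Calculated rather than measured: the parent-structure log P value is summed with π contributions for the substituents. Both sets of constants come from published tables.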

Mus musculus [2] = assay: Number of animals protected or toxic compared to number tested in subcutaneous administration in mice; 1/1; assay type: functional
Procedure, shortened: (§1)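 Mice dosed ip and tested 30 min later. Phase I screen is qualitative: maximal electroshock and subcutaneous metrazol (scMet) seizure tests, plus a rotorod test for neurotoxicity. Reported as the best active dose in mg/kg, with animals protected (or toxic) over the number tested. Run by the NINDS Antiepileptic Drug Development Program.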

Mus musculus [3] = assay: Number of animals protected or toxic compared to number tested maximal electric shock (MES) method in Phase-I by intraperitoneal administration in mice; 1/1; assay type: functional; procedure, shortened: as §1
Mus musculus [4] = assay: Anticonvulsant activity was measured as inhibition of convulsions by maximal electric shock (MES) method in Phase-I by intraperitoneal administration in mice; assay type: functional; procedure, shortened: as §1
Mus musculus [5] = assay: Anticonvulsant activity was measured as inhibition of convulsions by rotarod test in Phase-I by intraperitoneal administration in mice; assay type: functional; procedure, shortened: as §1
Mus musculus [6] = assay: Anticonvulsant activity was measured as inhibition of convulsions by subcutaneous administration in mice; assay type: functional; procedure, shortened: as §1
Mus musculus [7] = assay: Number of animals protected or toxic compared to number tested rotarod test in Phase-I by intraperitoneal administration in mice; 1/4; assay type: functional; procedure, shortened: as §1
Mus musculus [8] = assay: Time taken for measure Anticonvulsant activity in Phase -II by intraperitoneal administration in mice; assay type: functional
Mus musculus [9] = assay: Anticonvulsant activity was measured by rotarod test in Phase -II by intraperitoneal administration in mice; assay type: functional; conditions: ip
Procedure, shortened: (§2)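 Phase II quantification in mice dosed ip: ED50 against maximal electroshock seizures and rotorod neurotoxic TD50, both in mg/kg. The 95% confidence intervals are given in brackets. Run by the NINDS Antiepileptic Drug Development Program.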

Mus musculus [10] = assay: Number of animals protected or toxic compared to number tested rotarod test in Phase-I by intraperitoneal administration in mice; 4/4; assay type: functional; procedure, shortened: as §1
Mus musculus [11] = assay: Number of animals protected or toxic compared to number tested in subcutaneous administration in mice; 4/4; assay type: functional; procedure, shortened: as §1
Mus musculus [12] = assay: Anticonvulsant activity was measured by maximal electric shock (MES) method in Phase -II by intraperitoneal administration in mice; assay type: functional; conditions: ip; procedure, shortened: as §2
[13] = target: Sodium channel alpha subunits; brain (Types I, II, III) (Rattus norvegicus, UniProt P04775+P04774+P08104); assay: Inhibition of binding to sodium channel of rat cerebral cortex; assay type: tissue-based
Procedure, shortened: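 Rat cerebral cortex synaptosomes (~1 mg protein) incubated 40 min at 25 °C with 10 nM [3H]BTX-B, 50 μg/mL scorpion venom and test compound at seven concentrations. Filtration, ice-cold buffer washes, scintillation counting. Nonspecific binding defined with 300 μM veratridine. Triplicate runs with 40 μM DPH control tube. IC50 by Probit analysis, excluding doses giving <10% or >90% inhibition.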

Mus musculus [14] = assay: Number of animals protected or toxic compared to number tested in subcutaneous administration in mice; 3/4; assay type: functional, organism-based; procedure, shortened: as §1
Mus musculus [15] = assay: Number of animals protected or toxic compared to number tested maximal electric shock (MES) method in Phase-I by intraperitoneal administration in mice; 3/3; assay type: functional; procedure, shortened: as §1
Mus musculus [16] = assay: Number of animals protected or toxic compared to number tested maximal electric shock (MES) method in Phase-I by intraperitoneal administration in mice; 1/3; assay type: functional; procedure, shortened: as §1
Mus musculus [17] = assay: Number of animals protected or toxic compared to number tested rotarod test in Phase-I by intraperitoneal administration in mice; 8/8; assay type: functional, organism-based; procedure, shortened: as §1

`CCC1(c2ccccc2)OC(=O)N(C)C1=O` (stereo not drawn) gave a logP [1] of 2.65, an Activity (Mus musculus [2]) of 1 and an Activity (Mus musculus [3]) of 1. The Activity (Mus musculus [4]) was 300 mg/kg, the Activity (Mus musculus [5]) was 300 mg/kg and the Activity (Mus musculus [6]) was 30 mg/kg. For the same compound, the Activity (Mus musculus [7]) was 1, the Time (Mus musculus [8]) was 0.5 h and the TD50 (Mus musculus [9]) was 504 mg/kg.

Compound `CCCC1(c2ccccc2)NC(=O)NC1=O` (stereo not drawn) has a logP [1] of 1.96, an Activity (Mus musculus [10]) of 4 and an Activity (Mus musculus [11]) of 4. For the same compound, the Activity (Mus musculus [3]) was 1, the Activity (Mus musculus [4]) was 30 mg/kg and the Activity (Mus musculus [5]) was 100 mg/kg. It also gave an Activity (Mus musculus [6]) of 100 mg/kg, an ED50 (Mus musculus [12]) of 25 mg/kg and a Time (Mus musculus [8]) of 1 h. It also gave a TD50 (Mus musculus [9]) of 85 mg/kg and an IC50 [13] of 162 µM.

Work on `O=C1NC(=O)C(c2ccccc2)(c2ccccc2)N1` [PHENYTOIN] yielded a logP [1] of 2.46, an ED50 (Mus musculus [12]) of 10 mg/kg and a Time (Mus musculus [8]) of 2 h.

Work on `CCCCC1(c2ccccc2)NC(=O)NC1=O` (stereo not drawn) yielded a logP [1] of 2.46 and an IC50 [13] of 103 µM.

For `O=C1NC2(c3ccccc3)CCCCN1C2=O` (stereo not drawn), the logP [1] was 2.01, the Activity (Mus musculus [10]) was “Active” and the Activity (Mus musculus [14]) was “Weak activity”. It also gave an Activity (Mus musculus [15]) of 3, an Activity (Mus musculus [4]) of 100 mg/kg and an Activity (Mus musculus [5]) of 300 mg/kg. It also gave an Activity (Mus musculus [6]) of 100 mg/kg and an IC50 [13] of 700 µM.

`NC(=O)C1(c2ccccc2)CCCCCNC1=O` (stereo not drawn) gave an Activity (Mus musculus [10]) of 4, an Activity (Mus musculus [11]) of 4 and an Activity (Mus musculus [16]) of 1. For the same compound, the Activity (Mus musculus [4]) was 100 mg/kg, the Activity (Mus musculus [5]) was 300 mg/kg and the Activity (Mus musculus [6]) was 300 mg/kg.

In the case of `CCCCCC1(c2ccccc2)NC(=O)NC1=O` (stereo not drawn), the logP [1] was 2.96 and the IC50 [13] was 39 µM.

Work on `CN1C(=O)OC(C)(C)C1=O` [TRIMETHADIONE] yielded a logP [1] of -0.37, a Time (Mus musculus [8]) of 1 h and a TD50 (Mus musculus [9]) of 810 mg/kg. It also gave an IC50 [13] of over 1000 µM.

`O=C1O[C@@]2(c3ccccc3)CCCCN1C2=O` showed a logP [1] of 2.65, an Activity (Mus musculus [2]) of 1 and an Activity (Mus musculus [4]) of over 300 mg/kg. For the same compound, the Activity (Mus musculus [5]) was over 300 mg/kg and the Activity (Mus musculus [6]) was 300 mg/kg.

For `O=C1OC2(c3ccccc3)CCCCCN1C2=O` (stereo not drawn), the logP [1] was 3.05, the Activity (Mus musculus [17]) was “Active” and the Activity (Mus musculus [2]) was “Active”. The Activity (Mus musculus [15]) was 3, the Activity (Mus musculus [4]) was 100 mg/kg and the Activity (Mus musculus [5]) was 100 mg/kg. It also gave an Activity (Mus musculus [6]) of 100 mg/kg, an ED50 (Mus musculus [12]) of 66 mg/kg and a Time (Mus musculus [8]) of 0.25 h. The TD50 (Mus musculus [9]) was 147 mg/kg and the IC50 [13] was 160 µM.

`O=C1NC2(c3ccccc3)CCCCCN1C2=O` (stereo not drawn) showed a logP [1] of 2.51, an Activity (Mus musculus [10]) of 4 and an Activity (Mus musculus [15]) of 3. The Activity (Mus musculus [4]) was 100 mg/kg, the Activity (Mus musculus [5]) was 300 mg/kg and the Activity (Mus musculus [6]) was over 300 mg/kg. The ED50 (Mus musculus [12]) was 86 mg/kg, the Time (Mus musculus [8]) was 0.25 h and the TD50 (Mus musculus [9]) was 124 mg/kg. It also gave an IC50 [13] of 427 µM.

For `CCCCC1(c2ccccc2)NC(=O)N(C)C1=O` (stereo not drawn), the logP [1] was 3.01 and the IC50 [13] was 285 µM.

Source: ChEMBL document CHEMBL1127730, “Bicyclic hydantoins with a bridgehead nitrogen. Comparison of anticonvulsant activities with binding to the neuronal voltage-dependent sodium channel” (J Med Chem, 1994)
